This note sets out measurements from publication PMC12171725 (RSC Advances, 2025).

SMILES strings stand for the structures. In brackets after ≈: the same amount, converted by molar mass.

In data set [1] the test system is Acinetobacter baumannii AB5075. The data set is described as follows: MIC by broth microdilution. Type of data set: cell-based. To be noted: AB5075, read-out: MIC A. baumannii AB5075, broth microdilution, 37 °C, 18–20 hours. In general terms: Dilution methods test growth across graded concentrations, often in twofold steps.
Data set [2] concerns methicillin-resistant Staphylococcus aureus (MRSA USA300). The data set is described as follows: MIC by broth microdilution. Type of data set: cell-based. The following applies: MRSA|USA300, read-out: MIC S. aureus USA300. Put shortly:
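MRSA USA300 was grown overnight at 37 °C on tryptone soy agar, adjusted to 0.5 McFarland, then diluted in cation-adjusted Mueller-Hinton broth to ∼5 × 10^5 CFU ml−1. […] Plates were incubated aerobically at 37 °C for 18–20 h, following CLSI broth microdilution.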

Data set [3] in a line: MTT cytotoxicity assay. The class given is cell-based. The following applies: human, HEK293 cells (human embryonic kidney cell line). For orientation: Tetrazolium dyes change colour on reduction, which living cells bring about.
Data set [4] has as its system MRSA USA300 biofilms. Nature of the data set: Disruption of mature MRSA biofilms. Type of data set: cell-based, Staphylococcus aureus. The following applies: at 4× MIC.
The subject of data set [5] is erythrocytes. Nature of the data set: Hemolysis. The class given is cell-based. The following applies: LC lytic concentration 30%.

The MIC is the lowest concentration found to suppress growth. The IC50 is the concentration at which inhibition is half-maximal. A lower IC50 goes with greater potency.

On to `CCNS(=O)(=O)c1ccc(-n2nnc(C(C)=NNC(=N)N)c2C)cc1` [Compound 17, 2-(1-(1-(4-(N-Ethylsulfamoyl)phenyl)-5-methyl-1H-1,2,3-triazol-4-yl)ethylidene)hydrazine-1-carboximidamide], for which the MIC in data set [1] and in data set [2] was greater than 64 µg/mL each time.
`CCCCNS(=O)(=O)c1ccc(-n2nnc(C(C)=NNC(=N)N)c2C)cc1` [Compound 18, 2-(1-(1-(4-(N-Butylsulfamoyl)phenyl)-5-methyl-1H-1,2,3-triazol-4-yl)ethylidene)hydrazine-1-carboximidamide]: the MIC in data set [1] and in data set [2] was greater than 64 µg/mL in each case.
For the molecule `CCCCCCNS(=O)(=O)c1ccc(-n2nnc(C(C)=NNC(=N)N)c2C)cc1` [Compound 20, 2-(1-(1-(4-(N-Hexylsulfamoyl)phenyl)-5-methyl-1H-1,2,3-triazol-4-yl)ethylidene)hydrazine-1-carboximidamide], the MIC in data set [1] and in data set [2] was 16 µg/mL (≈ 38 µM) throughout.
Consider `CCCCCCCCNS(=O)(=O)c1ccc(-n2nnc(C(C)=NNC(=N)N)c2C)cc1` [Compound 22, 2-(1-(5-Methyl-1-(4-(N-octylsulfamoyl)phenyl)-1H-1,2,3-triazol-4-yl)ethylidene)hydrazine-1-carboximidamide], for which the MIC in data set [1] and in data set [2] was 64 µg/mL (≈ 143 µM) throughout.
In data set [3], `CCCCCCCCCNS(=O)(=O)c1ccc(-n2nnc(C(C)=NNC(=N)N)c2C)cc1` [Compound 23, 2-(1-(5-Methyl-1-(4-(N-nonylsulfamoyl)phenyl)-1H-1,2,3-triazol-4-yl)ethylidene)hydrazine-1-carboximidamide] showed an IC50 of 52.4 µM. In data set [4], the “percentage of biofilm disruption relative to untreated controls” value was 70–80%. Further, the “Hemolysis LC” value in data set [5] is greater than 10 mg/mL. Moreover, the MIC in data set [1] came out at 64 µg/mL (≈ 138 µM).
With `CN[C@H](CC(C)C)C(=O)N[C@H]1C(=O)N[C@@H](CC(N)=O)C(=O)N[C@H]2C(=O)N[C@H]3C(=O)N[C@H](C(=O)N[C@H](C(=O)O)c4cc(O)cc(O)c4-c4cc3ccc4O)[C@H](O)c3ccc(c(Cl)c3)Oc3cc2cc(c3O[C@@H]2O[C@H](CO)[C@@H](O)[C@H](O)[C@H]2O[C@H]2C[C@](C)(N)[C@H](O)[C@H](C)O2)Oc2ccc(cc2Cl)[C@H]1O` [Vancomycin, reference compound], in data set [2], the MIC was 1 µg/mL (≈ 0.69 µM).
